Source: ChEMBL document CHEMBL5712901, “DOT1L inhibition blocks multiple myeloma cell proliferation by suppressing IRF4-MYC signaling” (2019)
Active and inactive are the calls of the source. The calls are words filed in the database; no cut-off is given here.

What was measured:
RPMI-8226 [1] = assay: Upregulation of IFN in human RPMI-8226 cells assessed as increase in IFITM1 gene at 1 uM for 6 days by qRT-PCR analysis; assay type: functional, cell-based; conditions: time 6.0 day
MM1.S [2] = assay: Effect on human MM1.S cells assessed as change in KLF2 mRNA level at 1 uM for 3 days by ChIP-qPCR analysis; assay type: functional, cell-based; conditions: time 3.0 day
Method in brief: (§1)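 ChIP-qPCR for H3K79me2 at IRF4-MYC signaling genes after 1 μM inhibitor or DMSO for 3 days. Signal normalized to input DNA. An intergenic region 28 kb upstream of KLF2 served as negative control. Mean of 3 replications ± SEM.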

RPMI-8226 [3] = assay: Upregulation of IFN in human RPMI-8226 cells assessed as increase in IFIT1 gene at 1 uM for 6 days by qRT-PCR analysis; assay type: functional, cell-based; conditions: time 6.0 day
MM1.S [4] = assay: Induction of apoptosis in human MM1.S cells assessed as necrotic cells at 1 uM for 6 days by annexin-V based propidium iodide staining based flow cytometric analysis (reference value: 1.8%); assay type: functional; conditions: time 6 day
MM1.S [5] = assay: Induction of apoptosis in human MM1.S cells assessed as late apoptotic cells at 1 uM for 3 days by annexin-V based propidium iodide staining based flow cytometric analysis (reference value: 0.15%); assay type: functional; conditions: time 3 day
MM1.S [6] = assay: Effect on human MM1.S cells assessed as change in PRDM1 mRNA level at 1 uM for 3 days by ChIP-qPCR analysis; assay type: functional, cell-based; conditions: time 3.0 day; method in brief: as §1
MM1.S [7] = assay: Upregulation of GTF2IRD2 gene in human MM1.S cells at 1 uM for 6 days by; assay type: functional, cell-based; conditions: time 6.0 day
Method in brief: (§2)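 Human myeloma lines RPMI-8226 and MM.1S exposed to 1 μM DOT1L inhibitor, or DMSO, for 6 days. Whole-genome expression profiled on gene expression microarray.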

RPMI-8226 [8] = assay: Upregulation of SMIM14 gene in human RPMI-8226 cells at 1 uM for 6 days by; assay type: functional, cell-based; conditions: time 6.0 day
RPMI-8226 [9] = assay: Upregulation of CHRNA6 gene in human RPMI-8226 cells at 1 uM for 6 days by; assay type: functional, cell-based; conditions: time 6.0 day; method in brief: as §2
MM1.S [10] = assay: Upregulation of IFITM3 gene in human MM1.S cells at 1 uM for 6 days by; assay type: functional, cell-based; conditions: time 6.0 day
MM1.S [11] = assay: Upregulation of HLA-DPB1 gene in human MM1.S cells at 1 uM for 6 days by; assay type: functional, cell-based; conditions: time 6.0 day; method in brief: as §2
MM1.S [12] = assay: Upregulation of ZNF862 gene in human MM1.S cells at 1 uM for 6 days by; assay type: functional, cell-based; conditions: time 6.0 day
MM1.S [13] = assay: Upregulation of NTNG1 gene in human MM1.S cells at 1 uM for 6 days by; assay type: functional, cell-based; conditions: time 6.0 day
RPMI-8226 [14] = assay: Upregulation of SLC9A9 gene in human RPMI-8226 cells at 1 uM for 6 days by; assay type: functional, cell-based; conditions: time 6.0 day
MM1.S [15] = assay: Upregulation of TP53I3 gene in human MM1.S cells at 1 uM for 6 days by; assay type: functional, cell-based; conditions: time 6.0 day
MM1.S [16] = assay: Upregulation of NOG gene in human MM1.S cells at 1 uM for 6 days by; assay type: functional, cell-based; conditions: time 6.0 day
MM1.S [17] = assay: Upregulation of GRHL3 gene in human MM1.S cells at 1 uM for 6 days by; assay type: functional, cell-based; conditions: time 6.0 day; method in brief: as §2
MM1.S [18] = assay: Upregulation of RAB37 gene in human MM1.S cells at 1 uM for 6 days by; assay type: functional, cell-based; conditions: time 6.0 day
MM1.S [19] = assay: Upregulation of BCL6 gene in human MM1.S cells at 1 uM for 6 days by; assay type: functional, cell-based; conditions: time 6.0 day
MM1.S [20] = assay: Upregulation of SMIM14 gene in human MM1.S cells at 1 uM for 6 days by; assay type: functional, cell-based; conditions: time 6.0 day
RPMI-8226 [21] = assay: Upregulation of ACOT11 gene in human RPMI-8226 cells at 1 uM for 6 days by; assay type: functional, cell-based; conditions: time 6.0 day
RPMI-8226 [22] = assay: Upregulation of XKR3 gene in human RPMI-8226 cells at 1 uM for 6 days by; assay type: functional, cell-based; conditions: time 6.0 day
RPMI-8226 [23] = assay: Downregulation of H3K79me2 level in human RPMI-8226 cells at 1 uM for 3 days by ChIP-qPCR analysis; assay type: functional, cell-based; conditions: time 3.0 day; method in brief: as §1
RPMI-8226 [24] = assay: Upregulation of ZG16B gene in human RPMI-8226 cells at 1 uM for 6 days by; assay type: functional, cell-based; conditions: time 6.0 day
RPMI-8226 [25] = assay: Upregulation of ISG15 gene in human RPMI-8226 cells at 1 uM for 6 days by; assay type: functional, cell-based; conditions: time 6.0 day
RPMI-8226 [26] = assay: Upregulation of IL1RAP gene in human RPMI-8226 cells at 1 uM for 6 days by; assay type: functional, cell-based; conditions: time 6.0 day
MM1.S [27] = assay: Upregulation of CCR2 gene in human MM1.S cells at 1 uM for 6 days by; assay type: functional, cell-based; conditions: time 6.0 day
RPMI-8226 [28] = assay: Upregulation of GLYATL1 gene in human RPMI-8226 cells at 1 uM for 6 days by; assay type: functional, cell-based; conditions: time 6.0 day; method in brief: as §2
KMS-11 = assay: Upregulation of DOT1L in human KMS-11 cells by qRT-PCR analysis; assay type: functional, cell-based
Method in brief: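 Basal DOT1L transcript in untreated myeloma cell lines measured by qRT-PCR, normalized to ACTB; mean of 3 replicates with SEM.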

MM1.S [29] = assay: Upregulation of CAPG gene in human MM1.S cells at 1 uM for 6 days by; assay type: functional, cell-based; conditions: time 6.0 day
RPMI-8226 [30] = assay: Upregulation of DDIT4L gene in human RPMI-8226 cells at 1 uM for 6 days by; assay type: functional, cell-based; conditions: time 6.0 day; method in brief: as §2
MM1.S [31] = assay: Upregulation of HLA-DQB1 gene in human MM1.S cells at 1 uM for 6 days by; assay type: functional, cell-based; conditions: time 6.0 day
MM1.S [32] = assay: Upregulation of RORC gene in human MM1.S cells at 1 uM for 6 days by; assay type: functional, cell-based; conditions: time 6.0 day
RPMI-8226 [33] = assay: Upregulation of BATF3 gene in human RPMI-8226 cells at 1 uM for 6 days by; assay type: functional, cell-based; conditions: time 6.0 day
RPMI-8226 [34] = assay: Upregulation of ID2 gene in human RPMI-8226 cells at 1 uM for 6 days by; assay type: functional, cell-based; conditions: time 6.0 day
RPMI-8226 [35] = assay: Upregulation of HLA-DRA gene in human RPMI-8226 cells at 1 uM for 6 days by; assay type: functional, cell-based; conditions: time 6.0 day
RPMI-8226 [36] = assay: Upregulation of MYO1F gene in human RPMI-8226 cells at 1 uM for 6 days by; assay type: functional, cell-based; conditions: time 6.0 day
RPMI-8226 [37] = assay: Upregulation of NOG gene in human RPMI-8226 cells at 1 uM for 6 days by; assay type: functional, cell-based; conditions: time 6.0 day
MM1.S [38] = assay: Upregulation of RIMBP3 gene in human MM1.S cells at 1 uM for 6 days by; assay type: functional, cell-based; conditions: time 6.0 day
RPMI-8226 [39] = assay: Upregulation of IFI44 gene in human RPMI-8226 cells at 1 uM for 6 days by; assay type: functional, cell-based; conditions: time 6.0 day
RPMI-8226 [40] = assay: Upregulation of NREP gene in human RPMI-8226 cells at 1 uM for 6 days by; assay type: functional, cell-based; conditions: time 6.0 day
RPMI-8226 [41] = assay: Upregulation of FAM200B gene in human RPMI-8226 cells at 1 uM for 6 days by; assay type: functional, cell-based; conditions: time 6.0 day; method in brief: as §2
MM1.S [42] = assay: Upregulation of LRRC56 gene in human MM1.S cells at 1 uM for 6 days by; assay type: functional, cell-based; conditions: time 6.0 day
MM1.S [43] = assay: Upregulation of MMP9 gene in human MM1.S cells at 1 uM for 6 days by; assay type: functional, cell-based; conditions: time 6.0 day
MM1.S [44] = assay: Upregulation of SNX10 gene in human MM1.S cells at 1 uM for 6 days by; assay type: functional, cell-based; conditions: time 6.0 day
MM1.S [45] = assay: Upregulation of CMTM3 gene in human MM1.S cells at 1 uM for 6 days by; assay type: functional, cell-based; conditions: time 6.0 day; method in brief: as §2
MM1.S [46] = assay: Upregulation of XKR3 gene in human MM1.S cells at 1 uM for 6 days by; assay type: functional, cell-based; conditions: time 6.0 day
RPMI-8226 [47] = assay: Upregulation of PRRT2 gene in human RPMI-8226 cells at 1 uM for 6 days by; assay type: functional, cell-based; conditions: time 6.0 day

Compound: CC(C)N(C[C@H]1O[C@@H](n2cnc3c(N)ncnc32)[C@H](O)[C@@H]1O)[C@H]1C[C@@H](CCc2nc3cc(C(C)(C)C)ccc3[nH]2)C1 [PINOMETOSTAT]
- Activity (RPMI-8226 [1]): Active
- Activity (MM1.S [2]): Active
- Activity (RPMI-8226 [3]): Active
- Activity (MM1.S [4]): 2.47%
- Activity (MM1.S [5]): 0.083%
- Activity (MM1.S [6]): Active

Compound: CC(C)N(CCCNC(=O)Nc1ccc(C(C)(C)C)cc1)C[C@H]1O[C@@H](n2cc(Br)c3c(N)ncnc32)[C@H](O)[C@@H]1O
- Activity (MM1.S [7]): Active
- Activity (RPMI-8226 [8]): Active
- Activity (RPMI-8226 [9]): Active
- Activity (MM1.S [10]): Active
- Activity (MM1.S [11]): Active
- Activity (MM1.S [12]): Active
- Activity (MM1.S [13]): Active
- Activity (RPMI-8226 [14]): Active
- Activity (MM1.S [15]): Active
- Activity (MM1.S [16]): Active
- Activity (MM1.S [17]): Active
- Activity (MM1.S [18]): Active
- Activity (MM1.S [19]): Active
- Activity (MM1.S [20]): Active
- Activity (RPMI-8226 [21]): Active
- Activity (RPMI-8226 [22]): Active
- Activity (RPMI-8226 [23]): Active
- Activity (RPMI-8226 [24]): Active
- Activity (RPMI-8226 [25]): Active
- Activity (RPMI-8226 [26]): Active
- Activity (MM1.S [27]): Active
- Activity (RPMI-8226 [28]): Active
- Activity (KMS-11): Active
- Activity (MM1.S [29]): Active
- Activity (RPMI-8226 [30]): Active
- Activity (MM1.S [31]): Active
- Activity (MM1.S [32]): Active
- Activity (RPMI-8226 [33]): Active
- Activity (RPMI-8226 [34]): Active
- Activity (RPMI-8226 [35]): Active
- Activity (RPMI-8226 [36]): Active
- Activity (RPMI-8226 [37]): Active
- Activity (MM1.S [38]): Active
- Activity (RPMI-8226 [39]): Active
- Activity (RPMI-8226 [40]): Active
- Activity (RPMI-8226 [41]): Active
- Activity (MM1.S [42]): Active
- Activity (MM1.S [43]): Active
- Activity (MM1.S [44]): Active
- Activity (MM1.S [45]): Active
- Activity (MM1.S [46]): Active
- Activity (RPMI-8226 [47]): Active
